In ChEMBL document CHEMBL2390870, “Coumarin chalcone fibrates: a new structural class of lipid lowering agents” (2013) one finds Activity data, which are given here for 19 molecules.

Activity calls are given as the source filed them. The rule behind the calls is not given here.

Test [1] relates to Rattus norvegicus. Kind of test: Antihyperlipidemic activity in triton WR-1339-induced Charles-Foster rat assessed as decrease in plasma phospholipid level at 50 mg/kg, po after 18 hrs relative to control. The class given is functional. Also on record: scale not given: the % may be the effect or the level left. The method, boiled down: (§1)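 Male adult Charles Foster rats (200–225 g), six per group; hyperlipidemia induced by triton WR-1339 400 mg/kg i.p.; test agent macerated with 0.2% w/v gum acacia in water and given orally at the same time, with diet withdrawn; vehicle to controls. After 18 h, plasma was obtained by centrifugation at 2500 g, 4 °C, 10 min and diluted 1:3 in saline. Mean ± SD; Student's t-test.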

Test [2] deals with Rattus norvegicus. Kind of test: Antihyperlipidemic activity in triton WR-1339-induced Charles-Foster rat assessed as increase in post heparin lipolytic activity at 200 mg/kg, po after 18 hrs by spectrophotometric analysis relative to control. Type of test: functional. The method, boiled down:
(§2)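 Triton WR-1339 400 mg/kg i.p. in male Charles Foster rats (six per group), with test agent in 0.2% gum acacia given orally at the same time. Post-heparin plasma lipolytic activity read after 18 h as nmol free fatty acids formed/h/ml plasma; percent change; mean ± SD; t-test.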

Test [3] has as its system Rattus norvegicus. Kind of test: Antihyperlipidemic activity in triton WR-1339-induced Charles-Foster rat assessed as decrease in plasma total cholesterol level at 200 mg/kg, po after 18 hrs relative to control. The class given is functional. Also on record: scale not given: the % may be the effect or the level left. In outline: as §1
Test [4] has as its system Rattus norvegicus. Kind of test: Antihyperlipidemic activity in triton WR-1339-induced Charles-Foster rat assessed as decrease in plasma total cholesterol level at 50 mg/kg, po after 18 hrs relative to control. Type of test: functional. Also on record: scale not given: the % may be the effect or the level left. In outline: as §1
Test [5] has as its system Rattus norvegicus. The test can be described thus: Antihyperlipidemic activity in triton WR-1339-induced Charles-Foster rat assessed as increase in post heparin lipolytic activity at 50 mg/kg, po after 18 hrs by spectrophotometric analysis relative to control. Type of test: functional. The method, boiled down: as §2
Test [6] has as its system Rattus norvegicus. The test can be described thus: Antihyperlipidemic activity in triton WR-1339-induced Charles-Foster rat assessed as decrease in plasma total cholesterol level at 100 mg/kg, po after 18 hrs relative to control. The class given is functional. Set-up: scale not given: the % may be the effect or the level left. The method, boiled down:
as §1

Test [7] has as its system Rattus norvegicus. Kind of test: Antihyperlipidemic activity in triton WR-1339-induced Charles-Foster rat assessed as decrease in plasma phospholipid level at 100 mg/kg, po after 18 hrs relative to control. Type of test: functional. Also on record: scale not given: the % may be the effect or the level left. The method, boiled down: as §1
Test [8] relates to Rattus norvegicus. Kind of test: Antihyperlipidemic activity in triton WR-1339-induced Charles-Foster rat assessed as decrease in plasma phospholipid level at 200 mg/kg, po after 18 hrs relative to control. The class given is functional. Also on record: scale not given: the % may be the effect or the level left. In outline:
as §1

Test [9] deals with Rattus norvegicus. Kind of test: Antihyperlipidemic activity in triton WR-1339-induced Charles-Foster rat assessed as decrease in plasma triglyceride level at 100 mg/kg, po after 18 hrs relative to control. Type of test: functional. Also on record: scale not given: the % may be the effect or the level left. The method, boiled down:
as §1

The subject of test [10] is Rattus norvegicus. The test can be described thus: Antihyperlipidemic activity in triton WR-1339-induced Charles-Foster rat assessed as increase in post heparin lipolytic activity at 100 mg/kg, po after 18 hrs by spectrophotometric analysis relative to control. The class given is functional. In outline:
as §2

The subject of test [11] is Rattus norvegicus. Kind of test: Antihyperlipidemic activity in triton WR-1339-induced Charles-Foster rat assessed as decrease in plasma triglyceride level at 50 mg/kg, po after 18 hrs relative to control. The class given is functional. Set-up: scale not given: the % may be the effect or the level left. In outline: as §1
The subject of test [12] is Rattus norvegicus. Kind of test: Antihyperlipidemic activity in triton WR-1339-induced Charles-Foster rat assessed as decrease in plasma triglyceride level at 200 mg/kg, po after 18 hrs relative to control. Also on record: scale not given: the % may be the effect or the level left. Type of test: functional. In outline:
as §1

In test [13] the test system is Rattus norvegicus. Kind of test: Antihyperlipidemic activity in triton WR-1339-induced Charles-Foster rat assessed as increase in liver lipoprotein lipase activity at 100 mg/kg, po after 18 hrs. The class given is functional, organism-based. Also on record: dose 100 mg/kg.
Test [14] relates to Rattus norvegicus. Kind of test: Antihyperlipidemic activity in triton WR-1339-induced Charles-Foster rat assessed as increase in plasma HDL level at 100 mg/kg, po after 18 hrs. Type of test: functional, organism-based. Also on record: dose 100 mg/kg. The method, boiled down:
as §1

In test [15] the test system is Rattus norvegicus. The test can be described thus: Antihyperlipidemic activity in triton WR-1339-induced Charles-Foster rat assessed as decrease in plasma LDL level at 100 mg/kg, po after 18 hrs. The class given is functional, organism-based. Set-up: dose 100 mg/kg. The method, boiled down: as §1
Test [16] relates to Rattus norvegicus. Kind of test: Antihyperlipidemic activity in triton WR-1339-induced Charles-Foster rat assessed as decrease in plasma VLDL level at 100 mg/kg, po after 18 hrs. The class given is functional, organism-based. Also on record: dose 100 mg/kg. In outline: as §1

Turning to `CCOC(=O)c1cc2cc(/C=C/C(=O)c3ccc(OC(C)(C)C(=O)OCC)cc3)cc(C(C)CC)c2oc1=O` (stereo unspecified), the Activity in test [1] turned out to be 16%; in test [2], 15%; in test [3] it was 23%; in [4], 18%; in [5], 13%; in test [6] it was 22%. Moreover, the Activity was 23% in test [7]; 24% in [8]; 23% in test [9]; 15% in test [10]; 16% in test [11]; 25% in test [12].
Regarding `CCOC(=O)c1cc2cc(/C=C/C(=O)c3ccc(OC(C)C(=O)OCC)cc3)cc(C(C)CC)c2oc1=O` (stereo unspecified), the Activity in test [6] came out at 10%; in test [7], 9%; in test [9] it was 9%; in [10] it was 5%.
`Cc1cc(/C=C/C(=O)c2ccc(OC(C)C(=O)O)cc2)cc2cc(C(=O)O)c(=O)oc12` (stereo unspecified): the result in test [13], in test [14], in [15] and in test [16] was Active. Further, the Activity in [1] came to 15%; in test [2], 17%; in [3], 27%; in test [4], 16%; in [5], 12%; in test [6], 26%. Further, the Activity in test [7] came to 24%; in test [8] it was 24%; in test [9], 25%; in test [10], 17%; in [11], 14%; in [12], 26%.
With `CC(C)c1cc(/C=C/C(=O)c2ccc(OCC(=O)O)cc2)cc2cc(C(=O)O)c(=O)oc12`, the Activity in test [6] stood at 9%; in test [7] it was 7%; in [9], 8%; in test [10], 3%.
`CCOC(=O)C(C)Oc1ccc(C(=O)/C=C/c2cc(C=O)c(O)c(C(C)CC)c2)cc1` (stereo unspecified): the Activity was 13% in test [6], 11% in test [7], 11% in test [9] and 5% in test [10].
Consider `CCOC(=O)CCCOc1ccc(C(=O)/C=C/c2cc(C)c3oc(=O)c(C(=O)OCC)cc3c2)cc1`, for which the Activity in test [6] is recorded as 19%; in test [7] it was 17%; in test [9], 16%; in test [10] it was 12%.
For `CCOC(=O)CCCOc1ccc(C(=O)/C=C/c2cc(C(C)(C)C)c3oc(=O)c(C(=O)OCC)cc3c2)cc1`, in that order: 12%, 11%, 11% and 5%.
For `CCOC(=O)c1cc2cc(/C=C/C(=O)c3ccc(OC(CC)C(=O)OCC)cc3)cc(C)c2oc1=O` (stereo unspecified), in that order: 14%, 15%, 14% and 10%.
Taken in the same sequence, the figures for `CCOC(=O)C(C)Oc1ccc(C(=O)/C=C/c2cc(C)c(O)c(C=O)c2)cc1` (stereo unspecified) were 12%, 13%, 11% and 6%.
As for `CCOC(=O)CCCOc1ccc(C(=O)/C=C/c2cc(C(C)CC)c3oc(=O)c(C(=O)OCC)cc3c2)cc1` (stereo unspecified), the Activity in test [6] amounted to 13%; in test [7], 12%; in test [9] it was 12%; in [10], 7%.
`CCOC(=O)COc1ccc(C(=O)/C=C/c2cc(C(C)CC)c3oc(=O)c(C(=O)OCC)cc3c2)cc1` (stereo unspecified): the Activity is listed as 11% in test [6], 12% in test [7], 11% in test [9] and 8% in [10].
In the case of `CCOC(=O)COc1ccc(C(=O)/C=C/c2cc(C(C)(C)C)c3oc(=O)c(C(=O)OCC)cc3c2)cc1`, the Activity in test [6] was determined as 13%; in test [7], 11%; in test [9], 11%; in test [10], 5%.
Turning to `CCC(C)c1cc(/C=C/C(=O)c2ccc(OC(C)(C)C(=O)O)cc2)cc2cc(C(=O)O)c(=O)oc12` (stereo unspecified), the Activity is 8% in test [6], 8% in test [7], 9% in test [9] and 4% in [10].
`CCOC(=O)COc1ccc(C(=O)/C=C/c2cc(C(C)C)c3oc(=O)c(C(=O)OCC)cc3c2)cc1`: the Activity in test [6] came out at 21%; in [7], 20%; in [9] it was 22%; in test [10] it was 15%.
Taken in the same sequence, the figures for `Cc1ccc(C)c(OCCCC(C)(C)C(=O)O)c1` [GEMFIBROZIL] were 32%, 30%, 33% and 19%.
Regarding `CCC(C)c1cc(/C=C/C(=O)c2ccc(OCC(=O)O)cc2)cc2cc(C(=O)O)c(=O)oc12` (stereo unspecified), the Activity was determined as 8% in test [6], 9% in test [7], 9% in test [9] and 3% in [10].
For `CCOC(=O)c1cc2cc(/C=C/C(=O)c3ccc(OC(C)C(=O)OCC)cc3)cc(C)c2oc1=O` (stereo unspecified), the Activity is given as 10% in [6], 12% in [7], 11% in [9] and 6% in test [10].
Taken in the same sequence, the figures for `CCOC(=O)c1cc2cc(/C=C/C(=O)c3ccc(OC(C)(C)C(=O)OCC)cc3)cc(C)c2oc1=O` were 10%, 10%, 8% and 5%.
For `CCOC(=O)COc1ccc(C(=O)/C=C/c2cc(C)c3oc(=O)c(C(=O)OCC)cc3c2)cc1`, in that order: 6%, 8%, 8% and 2%.
